Measured values taken from ChEMBL document CHEMBL5230175, “The war on hTG2: warhead optimization in small molecule human tissue transglutaminase inhibitors” (RSC Med Chem, 2023).

Columns and labels:
[1] = biological target: T1, Protein-glutamine gamma-glutamyltransferase E (Homo sapiens) (UniProt Q08188); test: Reversible inhibition of activated human TG3 using peptidic FRET-quenched probe A101 as substrate by fluorescence based assay relative to control; conditions: concentration not given here
T1 sequence (whole entry): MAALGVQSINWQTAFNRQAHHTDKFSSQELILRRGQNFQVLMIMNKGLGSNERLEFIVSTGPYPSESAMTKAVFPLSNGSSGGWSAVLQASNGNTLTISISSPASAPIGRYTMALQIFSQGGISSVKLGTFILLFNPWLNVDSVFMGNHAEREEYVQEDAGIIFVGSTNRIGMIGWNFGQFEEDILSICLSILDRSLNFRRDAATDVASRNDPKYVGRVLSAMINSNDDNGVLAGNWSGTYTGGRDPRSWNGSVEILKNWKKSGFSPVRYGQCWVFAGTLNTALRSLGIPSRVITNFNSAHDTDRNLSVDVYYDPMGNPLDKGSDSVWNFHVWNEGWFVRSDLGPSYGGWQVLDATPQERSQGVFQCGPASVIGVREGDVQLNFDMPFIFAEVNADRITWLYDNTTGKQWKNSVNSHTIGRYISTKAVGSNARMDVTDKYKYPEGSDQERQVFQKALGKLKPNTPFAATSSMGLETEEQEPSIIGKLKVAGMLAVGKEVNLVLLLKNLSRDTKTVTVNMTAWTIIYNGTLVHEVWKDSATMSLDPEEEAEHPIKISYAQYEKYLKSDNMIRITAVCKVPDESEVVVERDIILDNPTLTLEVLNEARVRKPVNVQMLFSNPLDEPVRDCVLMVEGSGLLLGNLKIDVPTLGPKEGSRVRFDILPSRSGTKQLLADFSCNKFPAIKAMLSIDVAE

[2] = biological target: T2, Protein-glutamine gamma-glutamyltransferase 6 (Homo sapiens) (UniProt O95932); test: Irreversible inhibition of human TG6 using Cbz-Glu-(gamma-p-nitrophenylester)Gly (AL5) as substrate assessed as substrate hydrolysis by measuring observed binding constant incubated for 60 mins by colorimetric assay
T2 sequence (whole entry): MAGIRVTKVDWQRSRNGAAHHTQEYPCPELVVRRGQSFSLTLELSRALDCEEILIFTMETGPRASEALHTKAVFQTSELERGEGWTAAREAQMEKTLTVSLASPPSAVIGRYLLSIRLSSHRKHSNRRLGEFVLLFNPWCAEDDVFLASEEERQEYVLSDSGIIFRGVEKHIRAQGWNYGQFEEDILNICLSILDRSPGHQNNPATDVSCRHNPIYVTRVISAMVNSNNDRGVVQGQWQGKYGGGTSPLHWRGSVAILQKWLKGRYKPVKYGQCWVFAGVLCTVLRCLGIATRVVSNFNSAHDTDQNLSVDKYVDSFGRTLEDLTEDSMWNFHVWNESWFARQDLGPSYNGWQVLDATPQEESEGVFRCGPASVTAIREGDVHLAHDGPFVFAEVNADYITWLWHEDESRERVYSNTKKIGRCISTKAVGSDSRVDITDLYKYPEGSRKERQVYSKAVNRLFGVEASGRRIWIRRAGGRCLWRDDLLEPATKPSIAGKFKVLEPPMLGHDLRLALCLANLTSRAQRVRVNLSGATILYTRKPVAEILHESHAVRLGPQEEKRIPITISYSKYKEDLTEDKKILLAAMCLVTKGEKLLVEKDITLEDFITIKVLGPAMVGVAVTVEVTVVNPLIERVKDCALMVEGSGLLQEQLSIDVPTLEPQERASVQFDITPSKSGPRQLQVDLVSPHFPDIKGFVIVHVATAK

[3] = biological target: T3, Protein-glutamine gamma-glutamyltransferase (Homo sapiens) (UniProt P21980); test: Irreversible inhibition of human recombinant tissue transglutaminase expressed in Escherichia coli using Cbz-Glu-(gamma-p-nitrophenylester)Gly (AL5) as substrate assessed as substrate hydrolysis by measuring Kinact/Ki ratio by linear regression analysis
T3 sequence (whole entry): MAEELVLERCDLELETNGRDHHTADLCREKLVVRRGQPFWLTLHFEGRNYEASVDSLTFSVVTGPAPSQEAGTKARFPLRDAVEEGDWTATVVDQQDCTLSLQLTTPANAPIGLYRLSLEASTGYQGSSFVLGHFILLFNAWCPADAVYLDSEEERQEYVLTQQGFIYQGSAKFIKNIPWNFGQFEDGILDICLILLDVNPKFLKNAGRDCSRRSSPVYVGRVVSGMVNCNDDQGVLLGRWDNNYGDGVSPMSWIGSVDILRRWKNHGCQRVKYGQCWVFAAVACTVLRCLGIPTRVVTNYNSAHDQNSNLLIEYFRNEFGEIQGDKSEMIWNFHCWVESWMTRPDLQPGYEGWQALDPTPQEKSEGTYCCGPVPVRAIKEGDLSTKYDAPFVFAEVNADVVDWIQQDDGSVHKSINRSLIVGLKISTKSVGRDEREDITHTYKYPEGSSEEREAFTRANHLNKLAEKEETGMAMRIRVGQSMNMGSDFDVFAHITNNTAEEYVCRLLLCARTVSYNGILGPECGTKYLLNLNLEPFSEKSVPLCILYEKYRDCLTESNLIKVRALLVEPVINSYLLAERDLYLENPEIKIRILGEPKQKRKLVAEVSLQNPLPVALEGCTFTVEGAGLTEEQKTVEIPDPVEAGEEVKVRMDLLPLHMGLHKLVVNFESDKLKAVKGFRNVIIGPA
Outline: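 For TG2/AL5 under Kitz–Wilson conditions (100 μM AL5, pH 6.9 MOPS, 25 °C, 405 nm), kinact/KI was taken from simple linear regression of kobs against corrected inhibitor concentration at the lowest inhibitor concentrations.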

[4] = biological target: T3, Protein-glutamine gamma-glutamyltransferase (Homo sapiens); test: Inhibition of human recombinant tissue transglutaminase expressed in Escherichia coli using Cbz-Glu-(gamma-p-nitrophenylester)Gly (AL5) as substrate assessed as substrate hydrolysis by measuring Kinact incubated for 20 mins by colorimetric analysis
[5] = Ratio of Kinact/Ki for inhibition of human tissue transglutaminase assessed as substrate hydrolysis to corrected second order rate constant (K2 corrected) for GSH reactivity in aqueous buffer assessed as GSH adduct formation; type: physicochemical
[6] = biological target: T4, Protein-glutamine gamma-glutamyltransferase (Homo sapiens, UniProt P21980); test: Irreversible inhibition of human recombinant tissue transglutaminase expressed in Escherichia coli using Cbz-Glu-(gamma-p-nitrophenylester)Gly (AL5) as substrate assessed as substrate hydrolysis by measuring KI incubated for 20 mins by colorimetric analysis
T4 sequence (P21980 whole entry): T3 sequence (whole entry)

[7] = biological target: T3, Protein-glutamine gamma-glutamyltransferase (Homo sapiens); test: Irreversible inhibition of human recombinant tissue transglutaminase expressed in Escherichia coli using Cbz-Glu-(gamma-p-nitrophenylester)Gly (AL5) as substrate assessed as substrate hydrolysis by measuring Kinact/Ki ratio incubated for 20 mins by colorimetric analysis

| SMILES | inhibition [1] [%] | K [2] [min⁻¹] | Ratio [3] | Kinact [4] [min⁻¹] | Ratio [5] | Ki [6] [µM] | Ratio [7] |
| --- | --- | --- | --- | --- | --- | --- | --- |
| C=CC(=O)NCC(=O)N1CCN(C(=O)C23CC4CC(CC(C4)C2)C3)CC1 | 59.1 | 0.02 |  |  |  |  |  |
| O=C(CCl)NCC(=O)N1CCN(C(=O)C23CC4CC(CC(C4)C2)C3)CC1 | 41.5 |  | 4540 10^3/M/min | 1.23 | 5.437 | 0.15 | 8050 10^3/M/min |
